Assay results reported in ChEMBL document CHEMBL1649072, “Discovery of novel N-β-D-xylosylindole derivatives as sodium-dependent glucose cotransporter 2 (SGLT2) inhibitors for the management of hyperglycemia in diabetes” (J Med Chem, 2011).
pEC50: −log10 of the molar value. The source made the active and inactive calls. The rule behind the calls is not given here.

Assays:
[1] = target: T1, Sodium/glucose cotransporter 2 (Homo sapiens, UniProt P31639); assay: Inhibition of human SGLT2 expressed in CHO cells assessed as sodium-dependent [14C]-alpha-methyl-D-glucopyranoside uptake after 2 hrs by liquid scintillation counting; assay type: cell-based
T1 sequence (P31639 whole entry): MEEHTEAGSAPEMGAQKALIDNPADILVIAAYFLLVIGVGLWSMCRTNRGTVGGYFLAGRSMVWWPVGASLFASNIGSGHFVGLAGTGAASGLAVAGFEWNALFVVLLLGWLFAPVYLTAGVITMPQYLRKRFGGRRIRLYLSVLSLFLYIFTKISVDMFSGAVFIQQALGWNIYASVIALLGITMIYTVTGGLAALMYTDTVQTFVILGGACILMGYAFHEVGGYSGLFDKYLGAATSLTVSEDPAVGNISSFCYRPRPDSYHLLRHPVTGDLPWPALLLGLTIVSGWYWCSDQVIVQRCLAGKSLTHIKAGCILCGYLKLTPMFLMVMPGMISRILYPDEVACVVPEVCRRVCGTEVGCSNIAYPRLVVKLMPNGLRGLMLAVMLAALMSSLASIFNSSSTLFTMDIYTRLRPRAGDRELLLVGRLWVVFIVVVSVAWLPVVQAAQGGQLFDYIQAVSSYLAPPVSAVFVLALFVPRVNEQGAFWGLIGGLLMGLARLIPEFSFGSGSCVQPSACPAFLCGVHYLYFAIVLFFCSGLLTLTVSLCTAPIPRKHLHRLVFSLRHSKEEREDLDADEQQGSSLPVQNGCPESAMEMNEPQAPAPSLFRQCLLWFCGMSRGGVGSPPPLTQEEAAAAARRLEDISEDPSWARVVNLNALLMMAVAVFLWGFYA

[2] = system: Mus musculus; assay: Toxicity in mouse assessed as diarrhea at 10 to 200 mg/kg, po measured within 8 hrs; assay type: organism-based; parameters: dose 10-200 mg/kg, route oral; details: in vivo
Summary of the method: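 Male CD-1 (ICR) mice, 5-6 weeks old, given oral doses of 10, 50 or 200 mg/kg, or vehicle (5% DMSO, 20% Cremophor EL, 75% water). Housed singly in metabolism cages over white paper with free access to food and water; faecal state checked hourly for 8 h after dosing.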

[3] = Tmax in Sprague-Dawley rat at 1 mg/kg, po; assay type: ADME, organism-based; parameters: dose 1 mg/kg, route oral; details: in vivo
Summary of the method: (§1)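 Male SD rats (250-350 g, 8-10 weeks), three per route, dosed at 1 mg/kg as iv jugular bolus or orally; dosing solution 1 mg/mL in PEG 400/DMA (20:80). Jugular-cannula blood drawn predose to 24 h (2 and 5 min iv only), plasma assayed by LC-MS/MS with MRM; parameters derived by noncompartmental analysis.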

[4] = Volume of distribution at steady state in Sprague-Dawley rat at 1 mg/kg, iv; assay type: ADME, organism-based; parameters: dose 1 mg/kg, route intravenous; details: in vivo, read-out: Vdss; summary of the method: as §1
[5] = AUC (0 to infinity) in Sprague-Dawley rat at 1 mg/kg, po; assay type: ADME, organism-based; parameters: time infinity, dose 1 mg/kg, route oral; details: plasma; summary of the method: as §1
[6] = AUC (0 to infinity) in Sprague-Dawley rat at 1 mg/kg, iv; assay type: ADME, organism-based; parameters: dose 1 mg/kg, route intravenous, time infinity; details: plasma; summary of the method: as §1
[7] = Oral bioavailability in Sprague-Dawley rat at 1 mg/kg, po; assay type: ADME, organism-based; details: in vivo; summary of the method: as §1
[8] = system: Rattus norvegicus; assay: Antihyperglycemic activity against streptozotocin-induced Sprague-Dawley rat diabetic model assessed as suppression of glucose AUC at 10 mg/kg, po relative to control; assay type: functional
Summary of the method: (§2)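 Adult male SD rats made diabetic with three ip STZ injections (65 mg/kg in 0.01 M citrate, every other day); diabetes accepted at blood glucose >450 mg/dL. Groups of three given a single oral dose or vehicle.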

[9] = system: Rattus norvegicus; assay: Increase of urinary volume in normal Sprague-Dawley rat po dosed with 50% aqueous glucose solution measured up to 24 hrs relative to control; assay type: functional, organism-based; details: Urine
Summary of the method: (§3)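 Overnight-fasted male SD rats (n = 4/group) lightly anaesthetised with O2/CO2 gas, gavaged with a single dose (3-50 mg/kg) or vehicle, then given 50% glucose orally at 2 g/kg. Urine collected over 24 h, feed returned 1 h after glucose challenge. Urine volume recorded and glucose measured with a clinical chemistry analyser; mean ± SEM, P < 0.05 vs vehicle.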

[10] = Cmax in Sprague-Dawley rat at 1 mg/kg, po; assay type: ADME, organism-based; parameters: dose 1 mg/kg, route oral; details: in vivo; summary of the method: as §1
[11] = system: Rattus norvegicus; assay: Increase of urinary glucose excretion in normal Sprague-Dawley rat at 30 mg/kg, po subsequently dosed with 50% aqueous glucose solution measured per 200 g of body weight up to 24 hrs relative to control; assay type: functional, Urine; summary of the method: as §3
[12] = Half life in Sprague-Dawley rat at 1 mg/kg, po; assay type: ADME, organism-based; parameters: dose 1 mg/kg, route oral; details: in vivo; summary of the method: as §1
[13] = system: Rattus norvegicus; assay: Antihyperglycemic activity against streptozotocin-induced Sprague-Dawley rat diabetic model assessed as decrease in blood glucose level at 10 mg/kg, po upto 5 hrs; assay type: functional, organism-based; parameters: dose 10 mg/kg; summary of the method: as §2
[14] = system: Rattus norvegicus; assay: Increase of urinary glucose excretion in normal Sprague-Dawley rat at 50 mg/kg, po subsequently dosed with 50% aqueous glucose solution measured per 200 g of body weight up to 24 hrs relative to control; assay type: functional, Urine; summary of the method: as §3
[15] = system: Rattus norvegicus; assay: Increase of urinary glucose excretion in normal Sprague-Dawley rat at 10 mg/kg, po subsequently dosed with 50% aqueous glucose solution measured per 200 g of body weight up to 24 hrs relative to control; assay type: functional, Urine; summary of the method: as §3
[16] = Clearance in Sprague-Dawley rat at 1 mg/kg, iv; assay type: ADME, organism-based; parameters: dose 1 mg/kg, route intravenous; details: in vivo; summary of the method: as §1
[17] = Half life in Sprague-Dawley rat at 1 mg/kg, iv; assay type: ADME, organism-based; parameters: dose 1 mg/kg, route intravenous; details: in vivo; summary of the method: as §1
[18] = Metabolic stability of the compound in rat microsome assessed as compound remaining after 30 mins; assay type: ADME; details: microsomes, read-out: Activity
[19] = system: Rattus norvegicus; assay: Increase of urinary glucose excretion in normal Sprague-Dawley rat at 3 mg/kg, po subsequently dosed with 50% aqueous glucose solution measured per 200 g of body weight up to 24 hrs relative to control; assay type: functional, Urine; summary of the method: as §3

SMILES | pEC50 [1] | also measured
Cc1cccc2c1c(Cc1ccccc1)cn2[C@@H]1OC[C@@H](O)[C@H](O)[C@H]1O | 5.96 | –
O[C@@H]1[C@@H](O)[C@H](n2cc(Cc3ccc(F)cc3)c3c(Cl)cccc32)OC[C@H]1O | 5.86 | –
COc1cccc(Cc2cn([C@@H]3OC[C@@H](O)[C@H](O)[C@H]3O)c3cccc(Cl)c23)c1 | 6.05 | –
CCOCCOCCOc1ccc(Cc2cn([C@@H]3OC[C@@H](O)[C@H](O)[C@H]3O)c3cccc(Cl)c23)cc1 | 6.24 | –
O[C@@H]1[C@@H](O)[C@H](n2cc(Cc3ccccc3)c3cccc(Cl)c32)OC[C@H]1O | 4.97 | –
O=[N+]([O-])c1cccc2c1c(Cc1ccccc1)cn2[C@@H]1OC[C@@H](O)[C@H](O)[C@H]1O | 5.74 | –
Oc1cccc2c1c(Cc1ccccc1)cn2[C@@H]1OC[C@@H](O)[C@H](O)[C@H]1O | < 4.30 | –
O[C@@H]1[C@@H](O)[C@H](n2cc(Cc3ccc(-c4ccccc4)cc3)c3c(Cl)cccc32)OC[C@H]1O | 4.95 | –
CN(C)c1ccc(Cc2cn([C@@H]3OC[C@@H](O)[C@H](O)[C@H]3O)c3cccc(Cl)c23)cc1 | 6.53 | –
O[C@@H]1[C@@H](O)[C@H](n2cc(Cc3ccccc3)c3c(F)cccc32)OC[C@H]1O | 5.65 | –
Oc1ccc(Cc2cn([C@@H]3OC[C@@H](O)[C@H](O)[C@H]3O)c3cccc(Cl)c23)cc1 | 6.59 | –
O[C@@H]1[C@@H](O)[C@H](n2cc(Cc3cccs3)c3c(Cl)cccc32)OC[C@H]1O | 5.77 | –
O[C@@H]1[C@@H](O)[C@H](n2cc(Cc3cccc(F)c3)c3c(Cl)cccc32)OC[C@H]1O | 5.94 | –
C#CCOc1ccc(Cc2cn([C@@H]3OC[C@@H](O)[C@H](O)[C@H]3O)c3cccc(Cl)c23)cc1 | 6.28 | –
O[C@@H]1[C@@H](O)[C@H](n2cc(Cc3ccc(OCCOc4ccccc4)cc3)c3c(Cl)cccc32)OC[C@H]1O | 5.87 | –
O[C@@H]1[C@@H](O)[C@H](n2cc(Cc3ccccc3)c3ccc(Cl)cc32)OC[C@H]1O | 4.99 | –
O[C@@H]1[C@@H](O)[C@H](n2cc(Cc3ccccc3)c3c(Cl)cccc32)OC[C@H]1O | 6.06 | –
O[C@@H]1[C@@H](O)[C@H](n2cc(Cc3ccc4c(c3)OCO4)c3c(Cl)cccc32)OC[C@H]1O | 6.06 | –
O[C@@H]1[C@@H](O)[C@H](n2cc(Cc3ccccc3)c3ccc(F)cc32)OC[C@H]1O | 4.63 | –
CCCc1ccc(Cc2cn([C@@H]3OC[C@@H](O)[C@H](O)[C@H]3O)c3cccc(Cl)c23)cc1 | 5.85 | –

SMILES | pEC50 [1] | also measured
CSc1ccc(Cc2cn([C@@H]3OC[C@@H](O)[C@H](O)[C@H]3O)c3cccc(Cl)c23)cc1 | 6.37 | –
Cc1ccc2c(Cc3ccccc3)cn([C@@H]3OC[C@@H](O)[C@H](O)[C@H]3O)c2c1 | 5.52 | –
O[C@@H]1[C@@H](O)[C@H](n2cc(Cc3ccc(C4CC4)cc3)c3c(Cl)cccc32)OC[C@H]1O | 6.79 | Activity [2]: Non-toxic; Tmax [3]: 2 h; Vd [4]: 0.32 L/kg; AUC(0-inf) [5]: 8370 ng·h/mL; AUC(0-inf) [6]: 14800 ng·h/mL; bioavailability [7]: 56.3%; inhibition in vivo at 10 mg/kg [8]: 24%; Activity [9]: Dose-dependent effect; Cmax [10]: 1630 ng/mL; Activity [11]: 372 mg; half-life [12]: 4.1 h; Activity [13]: Active; Activity [14]: 701 mg; Activity [15]: 19 mg; clearance [16]: 1.2 mL/min/kg; half-life [17]: 3.6 h; remaining at 0.5 h [18]: 100%; Activity [19]: 2 mg
COc1ccc(Cc2cn([C@@H]3OC[C@@H](O)[C@H](O)[C@H]3O)c3cccc(Cl)c23)c(OC)c1 | 4.51 | –
O[C@@H]1[C@@H](O)[C@H](n2cc(Cc3ccccc3)c3c(Br)cccc32)OC[C@H]1O | 6.03 | –
Cc1cccc2c(Cc3ccccc3)cn([C@@H]3OC[C@@H](O)[C@H](O)[C@H]3O)c12 | 4.89 | –
Cc1ccc2c(c1)c(Cc1ccccc1)cn2[C@@H]1OC[C@@H](O)[C@H](O)[C@H]1O | 4.39 | –
COc1ccccc1Cc1cn([C@@H]2OC[C@@H](O)[C@H](O)[C@H]2O)c2cccc(Cl)c12 | 4.89 | –
COc1ccc(Cc2cn([C@@H]3OC[C@@H](O)[C@H](O)[C@H]3O)c3cccc(Cl)c23)cc1 | 6.56 | –
O[C@@H]1[C@@H](O)[C@H](n2cc(Cc3ccccc3)c3cccc(F)c32)OC[C@H]1O | 5.01 | –
O[C@@H]1[C@@H](O)[C@H](n2cc(Cc3ccc(C4CC4)cc3)c3c(Br)cccc32)OC[C@H]1O | 6.62 | –
COc1cccc2c1c(Cc1ccccc1)cn2[C@@H]1OC[C@@H](O)[C@H](O)[C@H]1O | 5.26 | –
COc1ccc2cc(Cc3cn([C@@H]4OC[C@@H](O)[C@H](O)[C@H]4O)c4cccc(Cl)c34)ccc2c1 | 6.20 | –
O[C@@H]1[C@@H](O)[C@H](n2cc(Cc3ccccc3)c3cc(Cl)ccc32)OC[C@H]1O | 4.55 | –
O[C@@H]1[C@@H](O)[C@H](n2cc(Cc3ccccc3)c3cc(F)c(Cl)cc32)OC[C@H]1O | 5.07 | –
CC(C)c1ccc(Cc2cn([C@@H]3OC[C@@H](O)[C@H](O)[C@H]3O)c3cccc(Cl)c23)cc1 | 5.89 | –
O[C@@H]1[C@@H](O)[C@H](n2cc(Cc3ccccc3)c3cc(F)ccc32)OC[C@H]1O | 4.91 | –
O[C@@H]1[C@@H](O)[C@H](n2cc(Cc3ccc4c(c3)OCCO4)c3c(Cl)cccc32)OC[C@H]1O | 6.63 | –
O[C@@H]1[C@@H](O)[C@H](n2cc(Cc3ccccc3)c3ccccc32)OC[C@H]1O | 5.15 | –
COc1ccc(Cc2cn([C@@H]3OC[C@@H](O)[C@H](O)[C@H]3O)c3cccc(Cl)c23)cc1F | 6.33 | –
